# Assay results reported in the EternaBench riboswitch data.
# Tested on: MS2 coat protein
# Experiment: apparent Kd, MS2 coat protein; higher = weaker binding; RNA-MaP array; FMN 200 µM where present
# In short: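 Apparent Kd: the median of filtered binding-curve fits from single clusters. Designs were transcribed on Illumina sequencing-chip clusters by stalled E. coli RNA polymerase and titrated with SNAP-549-labelled MS2 coat protein from 0.7 or 1.5 nM, doubling to 3 µM, in 100 mM Tris-HCl pH 7.5, 80 mM KCl, 4 mM MgCl2, BSA, DTT, yeast tRNA and Tween-20. Each series ran without and then with constant ligand, and green signal was normalised to red-channel RNA signal and control-cluster median Fmax.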
# [1] = designed as: OFF switch for flavin mononucleotide, no ligand
# [2] = ligand present: flavin mononucleotide, designed as: OFF switch for flavin mononucleotide
# [3] = designed as: ON switch for flavin mononucleotide, no ligand
# [4] = ligand present: flavin mononucleotide, designed as: ON switch for flavin mononucleotide
Sequence,apparent Kd [1] [nM],apparent Kd [2] [nM],apparent Kd [3] [nM],apparent Kd [4] [nM]
AAAAAAAGAGGAUAUACAUGAGAAAAAAAAAUGUAAAAAAAACAUGAGGAUCACCCAUGUAGAAGGCUUAAAAA,34.6,45.4,–,–
AAAAAACAAGGAUAUACGUAUGAGGAUUGUCUUAAUUUUUGACAUGAGGAUCACCCAUGUAGAAGGUGUUAAAA,120,126,–,–
AAAAAACAUGAGGAUCACCCAUGUAAAAAUAUGGGAGGAUAUUCAAACACGAAAGUGAAAGAAGAAGGCCUAAAAA,–,–,66.6,23.3
AAAAAACAUGAGGAUCACCCAUGUAAGGAUAUGCUAAAAAAAAAAAAAAAAAAAAAAUGCAGAAGGUACAAAAA,63.6,78.2,–,–
AAAAAACAUGAGGAUCACCCAUGUCAGGAUAUCGUUGAAAAAAAAAAAAAAAAAAAAGCGAGAAGGGACACGAA,72.6,68.2,–,–
AAAAAACAUGAGGAUCACCCAUGUCAGGAUAUGAAAAAAAAAAAAAAAAAAAAAAAAAUCAGAAGGGACAAAAA,66.4,36.1,–,–
AAAAAACAUGAGGAUCACCCAUGUGAGGAUAUCAAAUAAAGGCACAUGAGAAGGCAUAUGAGAAGGCACAUGAA,99.3,156,–,–
AAAAAACAUGAGGAUCACCCAUGUGAGGAUAUGCUAAAAAAAAAAAAAAAAAAAAAAUGCAGAAGGUACAAAAA,75.9,72.8,–,–
AAAAAGCGAGGAUAUACAUGAGGAUCACCCAUGUGAGAGAAAAAAAGGAGAAAAAAAAGUAGAAGGCGCAAAAA,61.6,72.2,–,–
AAAACACAUGAGGAUCACCCAUGUGAGGAUAUGCUAUGGAAAAUAAAAAUAAAACAUAGCAGAAGGCACAAAGG,62.5,152,–,–
AAAACAUGAGGAUCACCCAUGUAAAGAACGGUUAAUAAAUGUGAGGAUAUACUAAAAUUUAGGUAGUAGAAGGCACUGGGUACA,–,–,24.1,25.7
AAAACAUGAGGAUCACCCAUGUAAAGAUCACUUAAUAGUUGUGAGGAUAUACGAUUUUAAAGCUAGUAGAAGGCACUGGGUACA,–,–,28.1,36.1
AAAACAUGAGGAUCACCCAUGUAAAGAUCGGUUAAUAGAAGUGAGGAUAUACGAAGUUAAAGCUGGUAGAAGGCACUGGGUACA,–,–,34.7,33.2
AAAACAUGAGGAUCACCCAUGUUUAGAUCGGUCGAUAGAAGUGAGGAUAUACUAAGUUAAGGCUGGUAGAAGGCACUGGGUACA,–,–,26.9,27.5
AAAACGCGGGAGAAGGCCACUUACCGUUACAUGGACGUGAGAAAUAAAUGGAGGAUAUCCCUACAUGAGGAUCACCCAUGUAAU,–,–,412,103
AAAACGGCGCAUCCCGCGCCAACUACAGAAGGCCAACAUGAGGAUCACCCAUGUACAAACUAGAUGGAGGAUAUGUAGGUUCUA,–,–,5.18,4.2
AAAAGACAUGAGGAUCACCCAUGUCAAGACGUGGGAGGAUAUGUAUGGAAACCAGACUGUACAGAAGGCCUUUGUC,–,–,46.8,20.1
AAAAGGCUAGGAUAUACAUGAGGAUCACCCAUGUGUACUGGACAUGCGGUAUGCGGAUGUAGAAGGAGUAUAAA,23.4,62.4,–,–
AAAAUAAAAAGGCAGGAUAUCCAAAAUAAAACAUGAGGAUCACCCAUGUAAAUAAAAAUAAAGUGGGAGAAGGGUUAAAAAUAAAA,–,–,58.3,45.3

Sequence,apparent Kd [1] [nM],apparent Kd [2] [nM],apparent Kd [3] [nM],apparent Kd [4] [nM]
AAAAUCACAUGAGGAUCACCCAUGUACCGAGUUAAGGCUACAUAGGAUAUGACAAGUAUAGCUUGUCAGAAGGGUGAGUCUCGC,–,–,58.2,97.7
AAACAACGUCAGAAGGCCGAUGGAUUUGACCACGGAGGAUAUGACAUGAGGAUCACCCAUGUGAUGCUUCUAACCCGCUGGGCC,31.3,289,–,–
AAACACGGACAUGAGGAUCACCCAUGUGGCGAAAGCCUUGGAAGAAGGCCGUAUGCAAAGCAUACGGAGGAUAUUCAUACCGUG,–,–,15.6,5.85
AAACAGCUAGGAUAUACCCUCCGUGAGACUCCCAAAUCGAAACAUGAGGAUCACCCAUGUAGAAGGAGCUGACG,13.4,12.2,–,–
AAACAGGGAGGAUAUACAUAGAUCCUCUAACCUAAUAGGUCACAUGAGGAUCACCCAUGUAGAAGGCCCUUAGG,12.4,12.2,–,–
AAACAUGUCCGAGGAUAUCUGAGAUCAUUUUCAAGAGAAGGCGGACAUGAGGAUCACCCAUGUCUCUCCUCAUCAACUCUAAAU,5.99,36.9,–,–
AAACCGUGUGGAGGAUAUGCAGUUGAGGUGAGGUAGCAACUCUAUACGACAGCAGAAGGCCACAUGAGGAUCACCCAUGUAGGU,489,158,–,–
AAACCGUGUGGAGGAUAUGCAGUUGAGGUGAGGUGGCAACUCUAUACGACCGCAGAAGGCCACAUGAGGAUCACCCAUGUAGGU,293,61.5,–,–
AAACCUUCUGAGGAUAUCUGAGGCCCUGCGCUUAGAGAAGGUAGUACAUGAGGAUCACCCAUGUCCGCGCUGGG,16.3,17.9,–,–
AAAGCACGAGGAUAUACAUGAGGAUCACCCAUGUAUAACCAAAAAAAAAGAUCCUCAUGUAGAAGGCGUGCAAA,18.9,16.8,–,–
AAAGGUGCAGGAUAUGCGUGGAAAAAGUGUAUUCAAAAAAAACAUGAGGAUCACCCAUGUAGAAGGGUACCAAA,65.9,180,–,–
AAAGUGCAAGGAUAUAUAUGAAAAGUUACGAAAGUAACAAAACAUGAGGAUCACCCAUGUAGAAGGUGCACAAA,27.8,24.4,–,–
AAAGUGUGAGGAUAUUCGUAGUACACGGAGACGUGUAUUACGGAGAAGGCACAUGAGGAUCACCCAUGUUCCUU,20.4,143,–,–
AAAUAAAACGAUCGGCGAUCCAAACAUGAGGAUCACCCAUGUAGAAGGCACUCUACAUAGUAGAGUGAGGAUAUACGAGAUCGA,22.1,584,–,–
AAAUAAAGGACUGAGGAUAUACCACAUGAAACAUGAGGAUCACCCAUGUAAUAAUACAAAGGGUGGUAGAAGGUAGUCCACAAACA,–,–,34.9,16.8
AAAUAGCGAGGAUAUACAUGAGGAUCACCCAUGUGGACUGAUGUCGCAUGAUUCAGUGGUAGAAGGUGCUCAAA,90.4,127,–,–
AAAUAGUUAGGAUAUACAUGAGGAUCACCCAUGUGGACUUAUGGCGAUUAAUUUAGUGGUAGAAGGGACUAAAA,37.2,47.6,–,–
AAAUGGGCGUAGGAUAUGAGAUGGUCUAGCAGCUCAGAAGGACGCACAUGAGGAUCACCCAUGUGAUCGGACUA,–,224,–,–
AAAUUCUGAGGAUAUCGAUGUUUGUACAUGAGGAUCACCCAUGUCCUUUUUAUUUUUUCCCGAGAAGGCAGUGUAU,45,35.3,–,–

Sequence,apparent Kd [1] [nM],apparent Kd [2] [nM],apparent Kd [3] [nM],apparent Kd [4] [nM]
AAAUUGUGAGGAUAUCAGGUGUGCUAGCGUACUGGUACAUCUGAGAAGGCACAUGAGGAUCACCCAUGUUUCUU,16.1,44.2,–,–
AACAAACAUGAGGAUCACCCAUGUGAGGAUAUCGAAACAACAAACAACAAACAACAAACGAGAAGGCGCAACAA,29.1,27.6,–,–
AACAGUACAGGAUAUACAUGAGGAUCACCCAUGUGACAAUUAAGUGGCGUACCACAAAGUAGAAGGGUACUGGA,28.2,150,–,–
AACAGUAGAGGAUAUACAUGAGGAUCACCCAUGUGAGAAUUAAGUGGCGUACCACUAAGUAGAAGGCUACUGGA,96.9,235,–,–
AACAGUAGAGGAUAUACAUGAGGAUCACCCAUGUGAUAAUUACGUGGCGUACCACGAAGUAGAAGGCUACUGGA,65.6,316,–,–
AACAGUAUAGGAUAUACAUGAGGAUCACCCAUGUGAGAAUUAAGUGGCGUACCACUAAGUAGAAGGAUACUGGA,50.8,222,–,–
AACAGUGCAAUAAUAAUAAGAUCUACAUGAGGAUCACCCAUGUAGGAUAUCGUCAGGAAUACUGACGAGAAGGACAUAGCACUG,13.9,15.6,–,–
AACCAGUUGGUAGGAUAUGGUGCAGUGCCCGUACCAGAAGGACCAACAUGAGGAUCACCCAUGUUGGAAAGUCAACAUUAAUGA,6.32,11.8,–,–
AACCUAAAACAGAAGGCCAAAUACAUGAGGAUCACCCAUGUCGAAUCAUGGAGGAUAUGUUGUUAUUUACUCGCAGAUGAGUGC,–,–,77.6,8.18
AACCUGAGGCUUUGCUUUAGGUGAACAUGAGGAUCACCCAUGUAGGAUAUGGUAGGCUUUGCUUACCAGAAGGACAUAUUAAUU,39.3,86.1,–,–
AACGAGCAGUAGAAGGCAUGUCUACGGACAUGAGGAUCACCCAUGUUGUGACUCCGAAAGGAGCGUGAGGAUAUACUGCUCAAA,–,–,91.9,14.3
AACGUGUAAGGAUAUGCUGCUCGUCACGAAAGUGAUGAGUAGCAGAAGGUACAUGAGGAUCACCCAUGUAAAGA,31.8,67,–,–
AACGUGUGAGGAUAUGCACGAGUGACAGGGAGGCUGUCACAGCAGAAGGUACAUGAGGAUCACCCAUGUGAAAU,24.9,20.6,–,–
AACUAAGUAUUAAUGGUGUCUGACAGAAGGCAAUAGAAUGAGACCGACAUGAGGAUCACCCAUGUUGAGGAUAUGUCUAGCUAC,6.33,7.27,–,–
AACUAGUCAGGAUAUACGAACAUGUCAAAAAACAUGAAGGGACAUGAGGAUCACCCAUGUAGAAGGGACUAGCA,37.8,223,–,–
AACUCGUCAGGAUAUGCGCGCAGUUACUGCGCUUCGCAAUUGCAGAAGGGACAUGAGGAUCACCCAUGUAGGUC,42,45.4,–,–
AACUUGUCAGGAUAUCUUACAUUUGCAUCUUAGUUACCAUUGGAGAAGGGACAUGAGGAUCACCCAUGUUUGGU,37.1,32.2,–,–
AAGAAACACGUGGAGUUAUUCGGGUAGGAUAUCUACGACCUGAUCGACAUGAGGAUCACCCAUGUAGAGAAGGGCCCAUCUCCU,6.65,8.87,–,–
